The record followed here is ChEMBL document CHEMBL1795269, “Novel (E)-5-styryl-2,2'-bithiophene derivatives as ligands for β-amyloid plaques” (Eur J Med Chem, 2011).

A short description of experiment [1]: Displacement of [125I]-TZDM from amyloid beta 1 to 42 after 2 hrs by gamma counting. The essentials: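 Aβ1-42 aggregated at 0.25 mg/mL in pH 7.4 buffer (10 mM sodium phosphate, 1 mM EDTA), 37 °C for 42 h with shaking. Fibrils (28 nM final) mixed with [125I]TZDM and inhibitor (10^-5 to 10^-10 M in EtOH) in PBS (0.2 M, pH 7.4). Incubated 2 h at 37 °C; nonspecific binding taken with 100 nM TZDM. Bound and free separated by vacuum filtration through glass fibre filters, washed with cold PBS containing 10% ethanol, then counted; Ki reported.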
(In general: Displacement assays read how much labelled ligand stays bound in the presence of the test substance.)

For experiment [2], the species on record is Mus musculus. Put plainly: Binding affinity to amyloid beta in APP/PS1 transgenic C57 mouse brain at 1 uM after 10 mins by fluorescence assay. It counts as tissue-based. In a few lines:
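Paraffin-embedded brain sections (10 μm) from APP/PS1 C57 transgenic mouse, deparaffinized through xylene and graded ethanol, then PBS (0.2 M, pH 7.4) 30 min. Sections incubated 10 min with compound (1 μM in 20% ethanol), washed with 50% ethanol and PBS. Confocal fluorescence read at excitation 405 nm, 505 nm long-pass. Plaques confirmed with thioflavin-S (1 μM) on adjacent sections.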

Experiment [3] is filed under the species Mus musculus. As to the kind of experiment: Binding affinity to amyloid beta in APP/PS1 transgenic C57 mouse brain cortex at 5 uCi/100 uL after 30 mins by autoradiography. It counts as tissue-based. Particulars: tested as the 125I-labelled form. In a few lines: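 Deparaffinized transgenic mouse brain sections incubated 30 min at room temperature with [125I]-labelled tracer (5 μCi/100 μL). Washed with saturated Li2CO3 in 40% EtOH for 3 min, then 40% EtOH for 3 min, then rinsed 30 s in water. Plaques checked afterwards by thioflavin-S (1 μM) fluorescence staining of the same sections.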

The structures appear in SMILES notation. Active and inactive are the calls of the source. The rule behind the calls is not given here.

By Ki is commonly meant the equilibrium dissociation constant of an inhibitor or competing ligand from its target. In the case of `Ic1ccc(/C=C/c2ccc(-c3ccc(I)s3)s2)cc1`, in experiment [1], the Ki is 0.63 nM and the inhibition result is “Dose-dependent effect”.

As to `O=[N+]([O-])c1ccc(/C=C/c2ccc(-c3ccc(Br)s3)s2)cc1`, in experiment [1], the Ki came to 0.1 nM and the inhibition result is “Dose-dependent effect”. For the same molecule, in the experiment listed under Mus musculus [2], the outcome was Active.

With `Nc1ccc(/C=C/c2ccc(-c3cccs3)s2)cc1`, in experiment [1], the inhibition constant Ki amounted to 41 nM and the inhibition result is “Dose-dependent effect”.

For `O=[N+]([O-])c1ccc(/C=C/c2ccc(-c3cccs3)s2)cc1`, in experiment [1], the Ki was 0.56 nM and the inhibition entry is “Dose-dependent effect”.

Turning to `CC(C)(C)c1ccc(/C=C/c2ccc(-c3cccs3)s2)cc1`, in experiment [1], the Ki turned out to be 0.73 nM and the inhibition result was “Dose-dependent effect”. In addition, the outcome in the experiment filed under Mus musculus [2] was Active.

With `Ic1ccc(-c2ccc(/C=C/c3ccccc3)s2)s1`, in experiment [1], the Ki was found to be 0.24 nM and the inhibition result is “Dose-dependent effect”.

For the molecule `Fc1ccc(/C=C/c2ccc(-c3cccs3)s2)cc1`, in experiment [1], affinity was put at a Ki of 4.06 nM and the inhibition result was “Dose-dependent effect”.

As to `Brc1ccc(/C=C/c2ccc(-c3ccc(I)s3)s2)cc1`, in experiment [1], the Ki was determined as 0.19 nM and the inhibition entry was “Dose-dependent effect”.

With `Brc1ccc(-c2ccc(/C=C/c3ccccc3)s2)s1`, in experiment [1], the affinity corresponds to a Ki of 1.32 nM and the inhibition entry was “Dose-dependent effect”.

Turning to `Cc1ccc(/C=C/c2ccc(-c3cccs3)s2)cc1`, in experiment [1], the inhibitory constant (Ki) is 1.15 nM and the inhibition entry was “Dose-dependent effect”.

As for `C(=C\c1ccc(-c2cccs2)s1)/c1ccccc1`, in experiment [1], the affinity corresponds to a Ki of 4.78 nM and the inhibition result is “Dose-dependent effect”.

Take `Clc1ccc(/C=C/c2ccc(-c3ccc(I)s3)s2)cc1`: in experiment [1], the Ki came out at 1.1 nM and the inhibition result is “Dose-dependent effect”.

Regarding `Cc1ccc(/C=C/c2ccc(-c3ccc(I)s3)s2)cc1`, in experiment [1], the affinity corresponds to a Ki of 0.8 nM and the inhibition result was “Dose-dependent effect”.

As to `CN(C)c1ccc(/C=C/c2ccc(-c3cccs3)s2)cc1`, in experiment [1], the affinity, expressed as Ki, was 0.73 nM and the inhibition result is “Dose-dependent effect”. Also, in the experiment listed under Mus musculus [2], the result was Active.

As to `Brc1ccc(/C=C/c2ccc(-c3cccs3)s2)cc1`, in experiment [1], the Ki amounted to 0.99 nM and the inhibition entry was “Dose-dependent effect”.

As to `Oc1ccc(/C=C/c2ccc(-c3ccc(Br)s3)s2)cc1`, in experiment [1], the Ki stood at 3.6 nM and the inhibition entry was “Dose-dependent effect”.

In the case of `Fc1ccc(/C=C/c2ccc(-c3ccc(Br)s3)s2)cc1`, in experiment [1], affinity was put at a Ki of 0.81 nM and the inhibition result is “Dose-dependent effect”.

Regarding `COc1ccc(/C=C/c2ccc(-c3ccc(Br)s3)s2)cc1`, in experiment [1], affinity was put at a Ki of 0.72 nM and the inhibition result was “Dose-dependent effect”.

Consider `COc1ccc(/C=C/c2ccc(-c3cccs3)s2)cc1`, for which, in experiment [1], the Ki was 1.48 nM and the inhibition result is “Dose-dependent effect”.

As to `Brc1ccc(/C=C/c2ccc(-c3ccc(Br)s3)s2)cc1`, in experiment [1], the Ki was 0.22 nM and the inhibition entry was “Dose-dependent effect”.

On to `CC(C)(C)c1ccc(/C=C/c2ccc(-c3ccc(I)s3)s2)cc1`, for which, in experiment [1], the Ki came out at 1.58 nM and the inhibition entry is “Dose-dependent effect”.

As for `Cc1ccc(/C=C/c2ccc(-c3ccc(Br)s3)s2)cc1`, in experiment [1], the Ki came out at 0.45 nM and the inhibition result is “Dose-dependent effect”.

As for `Brc1ccc(-c2ccc(/C=C/c3ccc(I)cc3)s2)s1`, in experiment [1], the affinity, expressed as Ki, was 0.51 nM and the inhibition entry was “Dose-dependent effect”.

`CC(C)(C)c1ccc(/C=C/c2ccc(-c3ccc(Br)s3)s2)cc1`: in experiment [1], affinity was put at a Ki of 0.95 nM and the inhibition result is “Dose-dependent effect”.

Consider `Fc1ccc(/C=C/c2ccc(-c3ccc(I)s3)s2)cc1`, for which, in experiment [1], the Ki came out at 0.55 nM and the inhibition result was “Dose-dependent effect”.

Regarding `Clc1ccc(/C=C/c2ccc(-c3cccs3)s2)cc1`, in experiment [1], the Ki was determined as 0.74 nM and the inhibition entry was “Dose-dependent effect”.

For the molecule `CN(C)c1ccc(/C=C/c2ccc(-c3ccc(Br)s3)s2)cc1`, in experiment [1], the Ki was found to be 0.36 nM and the inhibition entry was “Dose-dependent effect”. For the same molecule, the outcome in the experiment listed under Mus musculus [2] was Active.

Regarding `Clc1ccc(/C=C/c2ccc(-c3ccc(Br)s3)s2)cc1`, in experiment [1], the Ki worked out at 1.02 nM and the inhibition result is “Dose-dependent effect”.

Turning to `Ic1ccc(/C=C/c2ccc(-c3cccs3)s2)cc1`, in experiment [1], affinity was put at a Ki of 0.92 nM and the inhibition entry was “Dose-dependent effect”. Besides, in the experiment listed under Mus musculus [3], the outcome was Active.

As for `COc1ccc(/C=C/c2ccc(-c3ccc(I)s3)s2)cc1`, in experiment [1], affinity was put at a Ki of 0.3 nM and the inhibition entry was “Dose-dependent effect”. For the same molecule, the result in the experiment filed under Mus musculus [3] was Active.
